From ChEMBL document CHEMBL4052816, “Development of Clickable Monophosphoryl Lipid A Derivatives toward Semisynthetic Conjugates with Tumor-Associated Carbohydrate Antigens” (J Med Chem, 2017)
Active and inactive are the calls of the source.

Key:
BMDM [1] = test: Immunostimulatory activity in C57BL/6 mouse BMDM assessed as increase in IL-10 production at 20 ug/ml after 6 to 72 hrs by immunoassay; type: functional, cell-based
How it was run: (§1)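 Bone marrow macrophages from wild-type C57BL/6 mice (0.5 × 10^6/well) were grown for 24 h, then given fresh medium containing compound at 20 μg/mL for 6, 24, 48 and 72 h. Three independent experiments were run, means ± SD.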

THP-1 [2] = test: Immunostimulatory activity in human THP1 cells assessed as increase in IFN-gamma production at 20 ug/ml after 6 to 72 hrs by immunoassay; type: functional, cell-based
How it was run: (§2)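 THP-1 cells (0.5 × 10^6/well) were grown in RPMI/10% FBS for 24 h, then given fresh medium containing compound at 20 μg/mL for 6, 24, 48 and 72 h. Cell-free supernatants were assayed for IL-8 and IL-6 by ELISA, and for IL-10, IFN-γ and TNF-α by a human Th1/Th2 multiplex bead immunoassay. Results were pooled from three independent experiments, means ± SD.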

THP-1 [3] = test: Immunostimulatory activity in human THP1 cells assessed as increase in IL-10 production at 20 ug/ml after 6 to 72 hrs by immunoassay; type: functional, cell-based; how it was run: as §2
THP-1 [4] = test: Cytotoxicity against human THP1 cells assessed as decrease in cell viability at 0.1 to 20 ug/ml after 6 to 48 hrs by SRB assay; type: cell-based
How it was run: (§3)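 THP-1 cells and C57BL/6 wild-type bone marrow-derived macrophages were kept in RPMI with 10% FBS, penicillin and streptomycin at 37 °C and 5% CO2. BMDM medium also contained gentamycin. Cells were exposed to compound at 20, 10, 1 and 0.1 μg/mL, and viability was read with a colorimetric assay.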

BMDM [5] = test: Immunostimulatory activity in C57BL/6 mouse BMDM assessed as increase in GM-CSF production at 20 ug/ml after 6 to 72 hrs by immunoassay; type: functional, cell-based; how it was run: as §1
BMDM [6] = test: Immunostimulatory activity in C57BL/6 mouse BMDM assessed as increase in IL-4 production at 20 ug/ml after 6 to 72 hrs by immunoassay; type: functional, cell-based; how it was run: as §1
BMDM [7] = test: Immunostimulatory activity in C57BL/6 mouse BMDM assessed as increase in IL-5 production at 20 ug/ml after 6 to 72 hrs by immunoassay; type: functional, cell-based; how it was run: as §1
BMDM [8] = test: Immunostimulatory activity in C57BL/6 mouse BMDM assessed as increase in IL-2 production at 20 ug/ml after 6 to 72 hrs by immunoassay; type: functional, cell-based; how it was run: as §1
BMDM [9] = test: Immunostimulatory activity in C57BL/6 mouse BMDM assessed as increase in CD80 production at 20 ug/ml after 6 to 72 hrs by flow cytometric method; type: functional, cell-based
How it was run: (§4)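 C57BL/6 BMDM (0.5 × 10^6/well) were stimulated with compound at 20 μg/mL for 6, 24, 48 and 72 h. Cells were then stained with phycoerythrin-conjugated anti-CD40, anti-CD80 or anti-CD86, plus allophycocyanin-conjugated anti-MHC class II. Isotype antibodies set nonspecific binding, and cells were analysed by flow cytometry. Three independent experiments were run.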

BMDM [10] = test: Immunostimulatory activity in C57BL/6 mouse BMDM assessed as increase in CD86 production at 20 ug/ml after 6 to 72 hrs by flow cytometric method; type: functional, cell-based; how it was run: as §4
THP-1 [11] = test: Immunostimulatory activity in human THP1 cells assessed as increase in IL-8 production at 20 ug/ml after 6 to 72 hrs by ELISA; type: functional, cell-based; how it was run: as §2
BMDM [12] = test: Immunostimulatory activity in C57BL/6 mouse BMDM assessed as increase in IFN-gamma production at 20 ug/ml after 6 to 72 hrs by immunoassay; type: functional, cell-based; how it was run: as §1
BMDM [13] = test: Immunostimulatory activity in C57BL/6 mouse BMDM assessed as increase in MHC-class 2 production at 20 ug/ml after 6 to 72 hrs by flow cytometric method; type: functional, cell-based; how it was run: as §4
BMDM [14] = test: Immunostimulatory activity in C57BL/6 mouse BMDM assessed as increase in CD40 production at 20 ug/ml after 6 to 72 hrs by flow cytometric method; type: functional, cell-based; how it was run: as §4
THP-1 [15] = test: Immunostimulatory activity in human THP1 cells assessed as increase in TNF-alpha production at 20 ug/ml after 6 to 72 hrs by immunoassay; type: functional, cell-based; how it was run: as §2
BMDM [16] = test: Immunostimulatory activity in C57BL/6 mouse BMDM assessed as increase in IL-12 production at 20 ug/ml after 6 to 72 hrs by immunoassay; type: functional, cell-based; how it was run: as §1
THP-1 [17] = test: Immunostimulatory activity in human THP1 cells assessed as increase in IL-6 production at 20 ug/ml after 6 to 72 hrs by ELISA; type: functional, cell-based; how it was run: as §2
[18] = Cytotoxicity against C57BL/6 mouse BMDM assessed as decrease in cell viability at 20 ug/ml after 6 to 48 hrs by SRB assay; type: cell-based; how it was run: as §3
BMDM [19] = test: Immunostimulatory activity in C57BL/6 mouse BMDM assessed as increase in TNFalpha production at 20 ug/ml after 6 to 72 hrs by ELISA; type: functional, cell-based; how it was run: as §1
BMDM [20] = test: Immunostimulatory activity in C57BL/6 mouse BMDM assessed as increase in IL-6 production at 20 ug/ml after 6 to 72 hrs by ELISA; type: functional, cell-based; how it was run: as §1

Measured: Activity

CCCCCCCCCCCCCC(=O)O[C@H](CCCCCCCCCCC)CC(=O)O[C@@H]1[C@@H](NC(=O)C[C@@H](CCCCCCCCCCC)OC(=O)CCCCCCCCCCC)[C@H](OC[C@H]2OC(O)[C@H](NC(=O)C[C@H](O)CCCCCCCCCCC)[C@@H](OC(=O)C[C@H](O)CCCCCCCCCCC)[C@@H]2O)O[C@H](C(=O)NCCCCCCN=[N+]=[N-])[C@H]1OP(=O)(O)O (stereo partly specified)
inactive: BMDM [1] | THP-1 [2] | BMDM [5] | BMDM [6] | BMDM [7] | BMDM [8] | BMDM [9] | BMDM [10] | BMDM [12] | BMDM [13] | BMDM [14] | BMDM [16]
Non-Toxic: THP-1 [4]
active: THP-1 [3] | THP-1 [11] | THP-1 [15]

CCCCCCCCCCCCCC(=O)O[C@H](CCCCCCCCCCC)CC(=O)O[C@@H]1[C@@H](NC(=O)C[C@@H](CCCCCCCCCCC)OC(=O)CCCCCCCCCCC)[C@H](OC[C@H]2OC(O)[C@H](NC(=O)C[C@H](O)CCCCCCCCCCC)[C@@H](OC(=O)C[C@H](O)CCCCCCCCCCC)[C@@H]2O)O[C@H](C(=O)NCCCCCSCCCO[C@H]2O[C@H](CO)[C@H](O)[C@H](O)[C@H]2NC(C)=O)[C@H]1OP(=O)(O)O (stereo partly specified)
active: THP-1 [2] | THP-1 [3] | THP-1 [11] | THP-1 [17] | BMDM [19]
Non-Toxic: THP-1 [4]
inactive: BMDM [1] | BMDM [5] | BMDM [6] | BMDM [7] | BMDM [8] | BMDM [9] | BMDM [10] | BMDM [12] | BMDM [13] | BMDM [14] | BMDM [16]
Toxic: [18]

C#CCCCCNC(=O)[C@H]1O[C@@H](OC[C@H]2OC(O)[C@H](NC(=O)C[C@H](O)CCCCCCCCCCC)[C@@H](OC(=O)C[C@H](O)CCCCCCCCCCC)[C@@H]2O)[C@H](NC(=O)C[C@@H](CCCCCCCCCCC)OC(=O)CCCCCCCCCCC)[C@@H](OC(=O)C[C@@H](CCCCCCCCCCC)OC(=O)CCCCCCCCCCCCC)[C@@H]1OP(=O)(O)O (stereo partly specified)
active: THP-1 [3] | BMDM [20] | THP-1 [11] | THP-1 [15] | BMDM [19]
Toxic: [18]
Non-Toxic: THP-1 [4]
inactive: BMDM [1] | THP-1 [2] | BMDM [5] | BMDM [6] | BMDM [7] | BMDM [8] | BMDM [9] | BMDM [10] | BMDM [12] | BMDM [13] | BMDM [14] | BMDM [16]

CCCCCCCCCCCCCC(=O)O[C@H](CCCCCCCCCCC)CC(=O)O[C@@H]1[C@@H](NC(=O)C[C@@H](CCCCCCCCCCC)OC(=O)CCCCCCCCCCC)[C@H](OC[C@H]2OC(O)[C@H](NC(=O)C[C@@H](CCCCCCCCCCC)OC(=O)C[C@H](O)CCCCCCCCCCCCC)[C@@H](O)[C@@H]2O)O[C@H](CO)[C@H]1OP(=O)(O)O (stereo partly specified)
active: THP-1 [3] | BMDM [9] | BMDM [10] | THP-1 [11] | BMDM [13] | BMDM [14]
inactive: THP-1 [2]

CCCCCCCCCCCCCC(=O)O[C@H](CCCCCCCCCCC)CC(=O)O[C@@H]1[C@@H](NC(=O)C[C@@H](CCCCCCCCCCC)OC(=O)CCCCCCCCCCC)[C@H](OC[C@H]2OC(O)[C@H](NC(=O)C[C@H](O)CCCCCCCCCCC)[C@@H](OC(=O)C[C@H](O)CCCCCCCCCCC)[C@@H]2O)O[C@H](C(=O)O)[C@H]1OP(=O)(O)O (stereo partly specified)
active: THP-1 [3] | BMDM [20] | THP-1 [11] | THP-1 [17] | THP-1 [15] | BMDM [19]
inactive: BMDM [1] | THP-1 [2] | BMDM [5] | BMDM [6] | BMDM [7] | BMDM [8] | BMDM [9] | BMDM [10] | BMDM [12] | BMDM [13] | BMDM [14] | BMDM [16]
Non-Toxic: THP-1 [4]

CCCCCCCCCCCCCC(=O)O[C@H](CCCCCCCCCCC)CC(=O)O[C@@H]1[C@@H](NC(=O)C[C@@H](CCCCCCCCCCC)OC(=O)CCCCCCCCCCC)[C@H](OC[C@H]2OC(O)[C@H](NC(=O)C[C@H](O)CCCCCCCCCCC)[C@@H](OC(=O)C[C@H](O)CCCCCCCCCCC)[C@@H]2O)O[C@H](C(=O)NCCCCCSCCCO[C@H]2O[C@H](CO)[C@H](O)[C@H](O[C@@H]3O[C@H](CO)[C@H](O)[C@H](O)[C@H]3O)[C@H]2NC(C)=O)[C@H]1OP(=O)(O)O (stereo partly specified)
Non-Toxic: THP-1 [4]
active: THP-1 [2] | THP-1 [3] | BMDM [20] | THP-1 [11] | THP-1 [15]
inactive: BMDM [1] | BMDM [5] | BMDM [6] | BMDM [7] | BMDM [8] | BMDM [9] | BMDM [10] | BMDM [12] | BMDM [13] | BMDM [14] | BMDM [16] | BMDM [19]

C=CCCCNC(=O)[C@H]1O[C@@H](OC[C@H]2OC(O)[C@H](NC(=O)C[C@H](O)CCCCCCCCCCC)[C@@H](OC(=O)C[C@H](O)CCCCCCCCCCC)[C@@H]2O)[C@H](NC(=O)C[C@@H](CCCCCCCCCCC)OC(=O)CCCCCCCCCCC)[C@@H](OC(=O)C[C@@H](CCCCCCCCCCC)OC(=O)CCCCCCCCCCCCC)[C@@H]1OP(=O)(O)O (stereo partly specified)
inactive: BMDM [1] | BMDM [5] | BMDM [6] | BMDM [7] | BMDM [8] | BMDM [9] | BMDM [10] | BMDM [12] | BMDM [13] | BMDM [14] | BMDM [16]
Toxic: [18]
Non-Toxic: THP-1 [4]
active: THP-1 [2] | THP-1 [3] | BMDM [20] | THP-1 [11] | THP-1 [17] | THP-1 [15]
